Reference: ChEMBL document CHEMBL4041463, “Pyrazolo[1,5-a]pyridine-3-carboxamide hybrids: Design, synthesis and evaluation of anti-tubercular activity” (Eur J Med Chem, 2017)
Values after ≈ are worked out from the molar mass of the structure shown.

Columns and labels:
Type in all cases: functional
[1] = system: Mycobacterium tuberculosis; test: Antitubercular activity against Mycobacterium tuberculosis H37Ra harboring pTYOK in UAIRa broth culture assessed as concentration required to reduce relative luminescence unit to <10% measured after 4 days by autoluminescence assay; settings: 96 h
[2] = system: Mycobacterium tuberculosis; test: Antitubercular activity against isoniazid resistant Mycobacterium tuberculosis H37Rv harboring KAtG Y155 deletion mutant after 5 days
Method in brief: (§1)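 Ten-point two-fold DMSO dilutions in 7H9-Tw-OADC, final DMSO 2%, top concentration 200 µM. Incubated 5 days; growth read as OD590. Controls: medium/DMSO background, 100 µM rifampicin, DMSO-only, plus rifampicin dose-response. Gompertz fit of % growth; MIC taken as onset of zero growth. Plate acceptance: OD590 >0.2 in maximum-growth wells and rifampicin MIC within 3-fold of expected.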

[3] = system: Mycobacterium tuberculosis; test: Antitubercular activity against isoniazid resistant Mycobacterium tuberculosis ATCC 35822 after 5 days; settings: ATCC 35822, 120 h; method in brief: as §1
[4] = system: Mycobacterium tuberculosis; test: Antitubercular activity against rifampicin resistant Mycobacterium tuberculosis H37Rv harboring rpoB S522L mutant after 5 days; method in brief: as §1
[5] = system: Mycobacterium tuberculosis; test: Antitubercular activity against rifampicin resistant Mycobacterium tuberculosis ATCC 35828 after 5 days; settings: ATCC 35828, 120 h; method in brief: as §1
[6] = system: Mycobacterium tuberculosis; test: Antitubercular activity against fluoroquinolone resistant Mycobacterium tuberculosis H37Rv harboring gyrB D94N mutant after 5 days; method in brief: as §1

SMILES	MIC [1]	MIC [2]	MIC [3]	MIC [4]	MIC [5]	MIC [6]
CCc1nn2ccc(Cl)cc2c1C(=O)NCc1ccc(-c2ccc(OC(F)(F)F)cc2)nc1	0.1 µg/mL (≈ 0.211 µM)	–	–	–	–	–
CCc1nn2ccc(Cl)cc2c1C(=O)NCC1CCN(CC23CC4CC(CC(C4)C2)C3)CC1	3 µg/mL (≈ 6.4 µM)	–	–	–	–	–
CCc1nn2ccc(Cl)cc2c1C(=O)NC[C@H]1CN(c2ccc(N3CCOCC3)c(F)c2)C(=O)O1	> 10 µg/mL	–	–	–	–	–
Cc1ccn2nc(C)c(C(=O)NCc3ccc(N4CCC(Oc5ccc(OC(F)(F)F)cc5)CC4)cc3)c2c1	0.03 µg/mL (≈ 0.0557 µM)	–	–	–	–	–
CCc1nn2ccc(Cl)cc2c1C(=O)NC/C=C(\C)CCC=C(C)C	0.3 µg/mL (≈ 0.834 µM)	–	–	–	–	–
Cc1ccn2nc(C)c(C(=O)NCc3ccc(OC(F)(F)F)cc3)c2c1	3 µg/mL (≈ 8.26 µM)	–	–	–	–	–
NNC(=O)c1ccncc1 [ISONIAZID]	0.41 µg/mL (≈ 2.99 µM)	>27 µg/mL	> 27 µg/mL	0.056 µg/mL (≈ 0.408 µM)	0.11 µg/mL (≈ 0.802 µM)	0.088 µg/mL (≈ 0.642 µM)
C[C@H]1COc2c(N3CCN(C)CC3)c(F)cc3c(=O)c(C(=O)O)cn1c23.C[C@H]1COc2c(N3CCN(C)CC3)c(F)cc3c(=O)c(C(=O)O)cn1c23.O [LEVOFLOXACIN]	–	0.44 µg/mL	0.59 µg/mL	0.37 µg/mL	0.63 µg/mL	10 µg/mL
CO[C@H]1/C=C/O[C@@]2(C)Oc3c(C)c(O)c4c(O)c(c(/C=N/N5CCN(C)CC5)c(O)c4c3C2=O)NC(=O)/C(C)=C\C=C\[C@H](C)[C@H](O)[C@@H](C)[C@@H](O)[C@@H](C)[C@H](OC(C)=O)[C@@H]1C [RIFAMPIN]	0.03 µg/mL (≈ 0.0365 µM)	0.016 µg/mL (≈ 0.0194 µM)	0.007 µg/mL (≈ 0.00851 µM)	0.42 µg/mL (≈ 0.51 µM)	> 41 µg/mL	0.017 µg/mL (≈ 0.0207 µM)
